ChEMBL document CHEMBL3603830, “Synthesis and structure-activity relationship of uracil nucleotide derivatives towards the identification of human P2Y6 receptor antagonists” (Bioorg Med Chem, 2015)
One block for each molecule: values may come before it. Activity calls are given as the source filed them. No cut-off for these calls is given here.

Key:
[1] = target: T1, NPP1 (ectonucleotide pyrophosphatase/phosphodiesterase family member 1) (Homo sapiens, UniProt P22413); assay: Drug metabolism assessed as human NPP1-mediated compound hydrolysis at 100 uM after 2 hrs by HPLC analysis relative to UDP-treated control; type: ADME; settings: human NPP1 enzyme, read-out: Drug metabolism
T1 sequence (P22413 whole entry): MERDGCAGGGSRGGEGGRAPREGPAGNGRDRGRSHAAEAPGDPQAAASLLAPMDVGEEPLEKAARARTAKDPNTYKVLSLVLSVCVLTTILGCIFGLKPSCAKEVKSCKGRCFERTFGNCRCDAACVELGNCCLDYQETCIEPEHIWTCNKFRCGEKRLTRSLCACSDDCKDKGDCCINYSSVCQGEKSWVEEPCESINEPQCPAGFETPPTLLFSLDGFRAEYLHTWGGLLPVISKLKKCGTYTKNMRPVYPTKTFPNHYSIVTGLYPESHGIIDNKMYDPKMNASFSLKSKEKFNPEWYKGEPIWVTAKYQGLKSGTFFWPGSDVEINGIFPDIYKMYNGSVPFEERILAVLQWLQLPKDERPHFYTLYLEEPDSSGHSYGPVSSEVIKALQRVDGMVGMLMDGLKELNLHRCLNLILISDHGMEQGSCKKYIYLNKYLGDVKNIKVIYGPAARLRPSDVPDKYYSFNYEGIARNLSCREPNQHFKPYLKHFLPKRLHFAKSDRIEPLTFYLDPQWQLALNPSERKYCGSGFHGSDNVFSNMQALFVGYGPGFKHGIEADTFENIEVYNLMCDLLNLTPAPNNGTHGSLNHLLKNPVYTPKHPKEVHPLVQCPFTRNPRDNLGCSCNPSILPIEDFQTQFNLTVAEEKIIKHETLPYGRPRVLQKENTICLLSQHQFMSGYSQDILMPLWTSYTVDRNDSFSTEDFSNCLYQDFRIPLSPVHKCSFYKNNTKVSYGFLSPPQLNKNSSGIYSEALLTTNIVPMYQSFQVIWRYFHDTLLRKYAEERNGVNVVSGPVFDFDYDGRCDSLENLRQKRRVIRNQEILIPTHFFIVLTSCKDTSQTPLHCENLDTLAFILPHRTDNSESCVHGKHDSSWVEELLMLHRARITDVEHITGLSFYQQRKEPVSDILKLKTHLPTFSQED
In short: (§1)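 Compound at 100 µM incubated at 37 °C with hNPP1 for 2 h or hNPP3 for 3 h, in buffer of 1 mM CaCl2, 200 mM NaCl, 10 mM KCl and 100 mM Tris, pH 8.5. Quenched with perchloric acid, neutralized to pH 7 with KOH, then C18 HPLC with isocratic TEAA (pH 7)/CH3CN. Degradation taken from the nucleoside monophosphate peak area minus control, relative to 100% UDP hydrolysis.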

[2] = target: T2, NPP3 (ectonucleotide pyrophosphatase/phosphodiesterase family member 3) (Homo sapiens, UniProt O14638); assay: Drug metabolism assessed as human NPP3-mediated compound hydrolysis at 100 uM after 3 hrs by HPLC analysis relative to UDP-treated control; type: ADME; settings: human NPP3 enzyme, read-out: Drug metabolism; in short: as §1
T2 sequence (O14638 whole entry): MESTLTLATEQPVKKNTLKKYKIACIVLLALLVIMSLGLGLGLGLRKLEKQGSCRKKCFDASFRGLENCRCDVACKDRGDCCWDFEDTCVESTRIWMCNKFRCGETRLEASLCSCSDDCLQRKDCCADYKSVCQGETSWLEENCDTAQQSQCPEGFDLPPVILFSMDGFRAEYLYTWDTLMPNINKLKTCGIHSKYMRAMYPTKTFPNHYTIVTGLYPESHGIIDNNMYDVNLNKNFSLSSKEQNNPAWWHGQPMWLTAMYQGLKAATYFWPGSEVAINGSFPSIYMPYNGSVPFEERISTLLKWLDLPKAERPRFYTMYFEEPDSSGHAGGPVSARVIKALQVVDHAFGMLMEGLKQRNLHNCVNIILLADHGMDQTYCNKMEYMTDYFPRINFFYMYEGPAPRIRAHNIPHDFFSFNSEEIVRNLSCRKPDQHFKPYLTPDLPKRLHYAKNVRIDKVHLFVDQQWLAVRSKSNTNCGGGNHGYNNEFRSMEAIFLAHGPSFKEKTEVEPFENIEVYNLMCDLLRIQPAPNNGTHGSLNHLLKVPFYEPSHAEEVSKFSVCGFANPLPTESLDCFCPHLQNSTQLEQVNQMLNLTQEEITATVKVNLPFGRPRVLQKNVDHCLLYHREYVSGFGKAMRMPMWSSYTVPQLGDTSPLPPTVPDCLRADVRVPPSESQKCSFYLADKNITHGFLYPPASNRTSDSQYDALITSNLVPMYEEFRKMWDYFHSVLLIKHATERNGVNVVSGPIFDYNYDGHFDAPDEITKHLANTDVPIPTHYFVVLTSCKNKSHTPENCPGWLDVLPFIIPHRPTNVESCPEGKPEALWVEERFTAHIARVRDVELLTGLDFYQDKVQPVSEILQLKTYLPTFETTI

P2Y purinoceptor 6 [3] = target: T3, P2Y purinoceptor 6 (Homo sapiens, UniProt Q15077); assay: Agonist activity at human recombinant P2Y6 receptor expressed in human 1321N1 cells assessed as increase in intracellular calcium level at >100 uM by fluo-4 dye-based spectrofluorometric analysis; type: functional, cell-based
T3 sequence (Q15077 whole entry): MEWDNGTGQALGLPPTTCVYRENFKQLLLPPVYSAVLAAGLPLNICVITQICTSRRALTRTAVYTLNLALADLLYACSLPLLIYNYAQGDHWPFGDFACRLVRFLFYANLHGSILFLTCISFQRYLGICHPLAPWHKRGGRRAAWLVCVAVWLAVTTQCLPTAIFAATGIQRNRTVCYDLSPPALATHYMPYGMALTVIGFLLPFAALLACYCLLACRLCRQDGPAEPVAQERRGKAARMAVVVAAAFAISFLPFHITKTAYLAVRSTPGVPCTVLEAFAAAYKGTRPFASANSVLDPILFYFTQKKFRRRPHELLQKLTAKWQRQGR
In short: (§2)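 1321N1 cells stably expressing recombinant hP2Y6-R were trypsin/EDTA-detached, loaded with 1 µM Fluo-4/AM in HBSS (Ca2+/Mg2+) for 25 min at 37 °C, then held 25 min at 37 °C for de-esterification. Stirred cuvette suspension read at ex 488/em 520 nm after compound addition, with UDP as control. Fmax/Fmin set with 0.1% Triton X-100 then 50 mM EDTA; [Ca2+] = Kd(F−Fmin)/(Fmax−F).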

P2Y purinoceptor 6 [4] = target: T3, P2Y purinoceptor 6; assay: Antagonist activity at human recombinant P2Y6 receptor expressed in human 1321N1 cells assessed as inhibition of UDP-induced increase in intracellular calcium level at 30 uM incubated for 2 mins prior to UDP induction by fluo-4 dye-based spectrofluorometric analysis; type: functional, cell-based
In short: (§3)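 hP2Y6-R-expressing 1321N1 cells, Fluo-4/AM-loaded (1 µM, 25 min, 37 °C, then 25 min de-esterification) in HBSS with Ca2+/Mg2+, stirred in a cuvette with fluorescence at 488/520 nm. Analogue given 2 min before 1 µM UDP stimulation. Calcium calculated from Triton X-100/EDTA calibration. Two experiments in duplicate, mean ± SEM; one-way ANOVA against vehicle control.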

P2Y purinoceptor 6 [5] = target: T3, P2Y purinoceptor 6; assay: Agonist activity at human recombinant P2Y6 receptor expressed in human 1321N1 cells assessed as increase in intracellular calcium level by fluo-4 dye-based spectrofluorometric analysis; type: functional, cell-based; in short: as §2
P2Y purinoceptor 6 [6] = target: T3, P2Y purinoceptor 6; assay: Antagonist activity at human recombinant P2Y6 receptor expressed in human 1321N1 cells assessed as inhibition of UDP-induced increase in intracellular calcium level at 100 uM incubated for 2 mins prior to UDP induction by fluo-4 dye-based spectrofluorometric analysis; type: functional, cell-based; in short: as §3
P2Y purinoceptor 6 [7] = target: T3, P2Y purinoceptor 6; assay: Agonist activity at human recombinant P2Y6 receptor expressed in human 1321N1 cells assessed as increase in intracellular calcium level at 100 uM by fluo-4 dye-based spectrofluorometric analysis relative to UDP-treated control; type: functional, cell-based; in short: as §2
[8] = target: T4, Ectonucleotide pyrophosphatase/phosphodiesterase family member 1 (Homo sapiens) (UniProt P22413); assay: Inhibition of human NPP1-mediated UDP hydrolysis at 100 uM after 2 hrs relative to UDP-treated control
T4 sequence (whole entry): T1 sequence (P22413 whole entry)
In short: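 21.44 µg hNPP1 extract pre-incubated 3 min at 37 °C in 1 mM CaCl2, 140 mM NaCl, 5 mM KCl and 50 mM Tris, pH 8.5. Reaction started with compound and UDP, each 100 µM final. Stopped after 2 h with ice-cold perchloric acid, neutralized with KOH, then HPLC. Compared with UDP-only reference samples. Mean ± S.D. of three experiments.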

P2Y purinoceptor 6 [9] = target: T3, P2Y purinoceptor 6; assay: Agonist activity at human recombinant P2Y6 receptor expressed in human 1321N1 cells assessed as induction of calcium release at 100 uM by fluo-4 dye-based spectrofluorometric analysis; type: functional, cell-based
In short: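 1321N1 astrocytoma cells stably expressing recombinant hP2Y6-R, trypsin/EDTA-detached, loaded with 1 µM Fluo-4/AM in HBSS (Ca2+/Mg2+) for 25 min at 37 °C, then de-esterified 25 min. Stirred suspension in a quartz cuvette, excitation 488 nm and emission 520 nm. Compound added, with UDP as control. Fmax from 0.1% Triton X-100 and Fmin from 50 mM EDTA; [Ca2+]i = Kd(F−Fmin)/(Fmax−F). Two experiments in duplicate.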

[10] = target: T5, Ectonucleotide pyrophosphatase/phosphodiesterase family member 3 (Homo sapiens) (UniProt O14638); assay: Inhibition of human NPP3-mediated UDP hydrolysis at 100 uM after 3 hrs relative to UDP-treated control
T5 sequence (whole entry): T2 sequence (O14638 whole entry)

P2Y purinoceptor 6 [11] = target: T3, P2Y purinoceptor 6; assay: Agonist activity at human recombinant P2Y6 receptor expressed in human 1321N1 cells assessed as increase in intracellular calcium level at 10 uM by fluo-4 dye-based spectrofluorometric analysis relative to UDP-treated control; type: functional, cell-based; in short: as §2

SMILES: O=c1[nH]c(=O)n([C@@H]2O[C@H](COP(=O)(O)OS(=O)(=O)O)[C@@H](O)[C@H]2O)cc1F
metabolised at 2 h, 100 µM [1]: 18.9%
metabolised at 3 h, 100 µM [2]: 44.4%

SMILES: O=c1[nH]c(=O)n([C@@H]2O[C@H](COP(=O)(O)C(F)(F)P(=O)(O)O)[C@@H](O)[C@H]2O)cc1F
Activity (P2Y purinoceptor 6 [5]): Active
inhibition (P2Y purinoceptor 6 [6]): Active
inhibition (P2Y purinoceptor 6 [4]): inactive

SMILES: O=c1[nH]c(=O)n([C@H]2C[C@H](O)[C@@H](COP(=O)(O)C(F)(F)P(=O)(O)O)O2)cc1F
Activity (P2Y purinoceptor 6 [3]): inactive
inhibition (P2Y purinoceptor 6 [4]): inactive

SMILES: CC(C)c1cn([C@@H]2O[C@H](COP(=O)(O)CP(=O)(O)O)[C@@H](O)[C@H]2O)c(=O)[nH]c1=O
Activity (P2Y purinoceptor 6 [5]): inactive
inhibition (P2Y purinoceptor 6 [6]): 24%

SMILES: O=c1ccn([C@@H]2O[C@H](COP(=O)(O)CS(=O)(=O)O)[C@@H](O)[C@H]2O)c(=O)[nH]1
inhibition (P2Y purinoceptor 6 [6]): inactive
metabolised at 2 h, 100 µM [1]: 9.5%
metabolised at 3 h, 100 µM [2]: 13.5%
inhibition [8]: 26.7%
Activity (P2Y purinoceptor 6 [9]): inactive
inhibition [10]: 12.2%

SMILES: COc1cn([C@@H]2O[C@H](COP(=O)(O)CP(=O)(O)O)[C@@H](O)[C@H]2O)c(=O)[nH]c1=O
Activity (P2Y purinoceptor 6 [11]): 27%

SMILES: COc1cn([C@@H]2O[C@H](COP(=O)(O)CS(=O)(=O)O)[C@@H](O)[C@H]2O)c(=O)[nH]c1=O
inhibition (P2Y purinoceptor 6 [6]): inactive
metabolised at 2 h, 100 µM [1]: 21.6%
metabolised at 3 h, 100 µM [2]: 11%
inhibition [8]: 48.4%
Activity (P2Y purinoceptor 6 [9]): inactive
inhibition [10]: 10.5%

Further lines, results first:

Activity (P2Y purinoceptor 6 [3]): Active
inhibition (P2Y purinoceptor 6 [4]): inactive
SMILES: O=c1[nH]c(=O)n([C@H]2C[C@H](OP(=O)(O)O)[C@@H](COP(=O)(O)O)O2)cc1F

Activity (P2Y purinoceptor 6 [3]): Active
inhibition (P2Y purinoceptor 6 [4]): inactive
SMILES: O=c1[nH]c(=O)n([C@H]2C[C@H](O)[C@@H](COP(=O)(O)CP(=O)(O)O)O2)cc1F

Activity (P2Y purinoceptor 6 [5]): inactive
inhibition (P2Y purinoceptor 6 [6]): inactive
SMILES: Cn1c(=O)ccn([C@@H]2O[C@H](COP(=O)(O)CP(=O)(O)O)[C@@H](O)[C@H]2O)c1=O

Activity (P2Y purinoceptor 6 [7]): 60%
SMILES: Cc1cn([C@@H]2O[C@H](COP(=O)(O)CP(=O)(O)O)[C@@H](O)[C@H]2O)c(=O)[nH]c1=O

Activity (P2Y purinoceptor 6 [3]): inactive
inhibition (P2Y purinoceptor 6 [4]): inactive
SMILES: O=c1[nH]c(=O)n([C@H]2C[C@H](O)[C@@H](COP(=O)(O)C(Cl)(Cl)P(=O)(O)O)O2)cc1F

Activity (P2Y purinoceptor 6 [5]): inactive
inhibition (P2Y purinoceptor 6 [6]): inactive
SMILES: O=c1[nH]c(=O)n([C@@H]2O[C@H](COP(=O)(O)CP(=O)(O)O)[C@@H](O)[C@H]2O)cc1-c1ccccc1

Activity (P2Y purinoceptor 6 [5]): Active
inhibition (P2Y purinoceptor 6 [6]): 40%
Activity (P2Y purinoceptor 6 [3]): Active
inhibition (P2Y purinoceptor 6 [4]): inactive
SMILES: COc1cn([C@@H]2O[C@H](COP(=O)(O)C(F)(F)P(=O)(O)O)[C@@H](O)[C@H]2O)c(=O)[nH]c1=O

Activity (P2Y purinoceptor 6 [5]): Active
inhibition (P2Y purinoceptor 6 [6]): Active
inhibition (P2Y purinoceptor 6 [4]): inactive
SMILES: COc1cn([C@@H]2O[C@H](COP(=O)(O)C(Cl)(Cl)P(=O)(O)O)[C@@H](O)[C@H]2O)c(=O)[nH]c1=O

Activity (P2Y purinoceptor 6 [5]): Active
SMILES: O=c1[nH]c(=O)n([C@@H]2O[C@H](COP(=O)(O)CP(=O)(O)O)[C@@H](O)[C@H]2O)cc1F

Activity (P2Y purinoceptor 6 [5]): Active
inhibition (P2Y purinoceptor 6 [4]): inactive
SMILES: O=c1[nH]c(=O)n([C@@H]2O[C@H](COP(=O)(O)C(Cl)(Cl)P(=O)(O)O)[C@@H](O)[C@H]2O)cc1F
